rRNA inh HTS – selective bacterial rRNA inhibition in E. coli; E. coli WT GFP vs humanized-ribosome RFP mutants, fluorescence, 24 h; hits give low values; DMSO median 0, no signal -100; GFP signal change (wild-type ribosome), % (no concentration beside the values); actives 1.6% (n = 350,000);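 active means significant combined selectivity score with lowered wild-type GFP, culture density cut under 30%, mutant RFP and density less affected; inactive means any of these conditions unmet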
PGC1a acetyl inh – lowers PGC1a acetylation signal in U2OS cells. inhibition, % at 15.6 µM. AlphaScreen anti-acetyl-lysine; with virally co-expressed GCN5 acetyltransferase. actives 0.17% (n = 350,000);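 active means every replicate shows inhibition of at least 40%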;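 further: 0% = neutral control wells and 100% = positive control wells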
Cneo AK release – Cryptococcus neoformans lysis via adenylate kinase release | C. neoformans lysis, adenylate kinase release luminescence, 4 h; normalised: neutral wells 0, clomiphene wells 100 | lysis activity, % at 15 µM | actives 0.2% (n = 360,000) | AID 651654;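 active means mean lysis activity across replicates of at least 80%, whatever share of replicates individually reach that level; inactive means mean lysis activity below 80%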
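Material – Cryptococcus neoformans yeast cells · Quantity – 5 × 10^6 yeast cells/mL · Buffer or medium – YPD medium · Compound – single dose · Timing – 4 h static compound exposure, 37 °C, read 1 h post-reagent · Signal – adenylate kinase release luminescence · Read-out basis – lysis from increased AK signal · Benchmarks – Clomiphene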
Env fusion inh – inhibitors of HIV Env-mediated cell fusion; AID 651610; actives 1.1% (n = 360,000); inhibition, % at 12.3 µM; HeLa-JRFL Env/CEM21 cell fusion, luciferase;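 active means mean replicate inhibition score of at least 50 and every replicate individually at or above 50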;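 further: 0% = plate neutral controls and 100% = maraviroc near 300 nM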
FGF22 binding – FGF22 (human) thermal shift binding. Q9HCT0. recombinant FGF22 thermal shift, SYPRO orange fluorescence; percent of sucrose octasulfate shift, DMSO zero. activity (Tm shift, normalised), % at 9.99 µM. actives 1.5% (n = 340,000). AID 651658;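 active means mean Tm shift, scaled 0 neutral to 100 positive control, at about 1.3% or above, every replicate too, limit read from the data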
ERAP1 inh – ERAP1 (human) enzyme inhibition. recombinant ERAP1, Leu-AMC fluorescence, 60 min. inhibition, % at 10.7 µM. Q9NZ08. actives 0.15% (n = 340,000);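 active means mean replicate inhibition of at least 30%, or all replicates individually reaching that 30% level; inactive means mean below 30% and not every replicate reaching it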;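 further: 0% = neutral control wells and 100% = L-leucinethiol positive control wells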
The depositor's hits bear a star; i = inactive; · = not tested or not shown; ! = not confirmed by another sample; [ ] = another dose, or the depositor's remark. Compounds with a hit are over-represented: about 3.5% of the library has one in this group of screens.

SMILES	rRNA inh HTS	PGC1a acetyl inh	Cneo AK release	Env fusion inh	FGF22 binding	ERAP1 inh
CO[C@H](CN(C)S(=O)(=O)c1ccc(Cl)cc1)[C@H](C)CN([C@@H](C)CO)S(=O)(=O)c1cccc(Cl)c1	1	-34	-6	61*[16.7 µM]	0	-2
COc1ccc(C=NNC(=O)c2ccccc2NS(=O)(=O)c2cccs2)cc1O	-26*	8	-1	7	0	0
O=C(N/N=C/c1sc(N2CCOCC2)nc1-c1ccccc1)c1cccc(S(=O)(=O)N2CCOCC2)c1	-3	-30	·	88*	0	-3
COc1ccc2c3c(n(C)c2c1)[C@@H](CO)N(Cc1ccccn1)CC31CCN(Cc2ccccn2)CC1	3	·	·	-10[16.7 µM]	0	·
N=c1c2c(n(Cc3ccc(Cl)c(Cl)c3)c3c1CCC3)CCCC2	·	-22	·	·	·	·
C[C@@H]1CN([C@@H](C)CO)C(=O)Cc2cc(NC(=O)Nc3ccc(C(F)(F)F)cc3)ccc2O[C@H]1CN(C)Cc1ccccc1	-12	·	1	24[16.7 µM]	0	2
O=C(C1CCC1)N1CC(=O)N2[C@@H](CO)[C@H](c3ccc(C#Cc4cccc(F)c4)cc3)[C@@H]2C1	-28	1	·	·	·	0
CCc1csc(CCNC(=O)C2CCC(=O)N(Cc3ccccc3F)C2)n1 (stereo not given)	12	·	-2	14	0	-2
CNc1ccccc1C(C)(C)c1cc(-c2cccc(Br)c2)no1	-22	-26	-3	23	43*	-2
N#CC(=C1Nc2ccccc2N1)S(=O)(=O)c1ccccc1	16	-21	0	13	43*	0
O=C(CN1C(=O)c2ccccc2C1=O)Nc1cccc(Cl)c1	11	-4	1	-3	0	-1
COC(=O)CC1Nc2ccccc2SC1=O (stereo not given)	·	-4	-5	20	·	·
O=C(COC(=O)c1cccnc1Cl)NCCc1ccccc1	2	·	-2	·	0	-3
CCCn1c(-c2ccccc2)cc(SC)c(C#N)c1=O	12	93*	·	-35	0	-5
CCN1CCN(C2=C(NS(=O)(=O)c3ccc(C)cc3)C(=O)c3ccccc3C2=O)CC1	-18*	-9	-1	-2	0	1
CCOC(=O)C1=CN(CC)S(=O)(=O)NC1c1ccccc1 (stereo not given)	14	-13	1	1	0	-3
Nc1ccccc1-c1nc2ccccc2[nH]c1=O	4	·	-4	13	0	0
O=C(Nc1ccc2c(c1)OCO2)c1cc(-c2ccncc2)nc2ccccc12	-22*	8	-1	-17	0	5
Cn1c(=O)c2c(nc(N3CCc4ccccc4C3)n2C)n(C)c1=O	-22*	-7	-1	6	0	1
COc1cccc(NC(=S)Nc2cc(C(=O)O)ccc2N2CC3CC(C2)c2cccc(=O)n2C3)c1 (stereo not given)	14	5	·	6	3.3*	-2
Nc1ccc(C(=O)OCC(=O)N2CCc3ccccc3C2)cc1[N+](=O)[O-]	-23*	6	-2	7	0	7
O=S(=O)([O-])CCC[n+]1ccc(Oc2ccccc2)cc1	-1	0	1	6	0	50*
COc1ccccc1N1CCN(C(=O)Cc2cccs2)CC1	·	·	2	-39	·	·
Cc1ccccc1NC(=S)NC12CN3CN(CN(C3)C1)C2	14	·	·	5	44*	-1
Cc1ccc(C(C(=O)NC(C)(C)C)N(Cc2cccs2)C(=O)c2csnn2)cc1 (stereo not given)	·	-22	1	79*	·	·
SMILES	rRNA inh HTS	PGC1a acetyl inh	Cneo AK release	Env fusion inh	FGF22 binding	ERAP1 inh
COC(=O)c1ccc(-c2ccc(OC)c([C@H]3[C@H]4C=CC[C@@H](C)[C@@H]4C(=O)N3Cc3ccccc3)c2)cc1	6	3	-1	64*	0	-5
C[N+]1(C2CCC3CCC2C3O)CCCC1 (stereo not given)	11	7	2	·	0	12
CCOC(=O)C1CCCN(C(=O)c2ccc(OC)cc2)CC1 (stereo not given)	12	-2	-1	-40	0	-1
CC(CC(=O)OCC(=O)NC1CCS(=O)(=O)C1)c1ccccc1 (stereo not given)	1	-5	-3	5	43*	-2
c1ccc(OCCSc2nnc3sc4ccccc4n23)cc1	-41*	-2	-3	·	0	-1
O=C(NCC(F)(F)F)[C@H]1[C@H](CO)[C@H]2Cn3c(cccc3=O)[C@H]2N1CCC(F)(F)F	-4	·	·	·	·	19
CCOc1ccccc1-n1nnnc1SCC(=O)NC(=O)Cc1ccccc1	1	1	·	-8	0	33*
C[C@H](CO)N1C[C@H](C)[C@@H](CN(C)C(=O)Nc2ccccc2)Oc2ccc(NC(=O)c3ccncc3)cc2C1=O	5	5	-2	·	0	65*!
c1ccc(CN2CCOCC2)nc1	8	·	·	6	0	1
O=C(NN1C(=O)C2C(C1=O)C1C=CC2C12CC2)c1cccnc1 (stereo not given)	16	·	·	-3	44*	0
Cn1c(Cn2c(=O)sc3ccccc32)nnc1SCC(=O)NCc1ccc(F)cc1	6	-6	0	-8	0	-2
C[C@H](CO)N1C[C@H](C)[C@H](CN(C)C(=O)Nc2ccc3c(c2)OCO3)Oc2c(NC(=O)Nc3ccc4c(c3)OCO4)cccc2C1=O	1	5	40	13[16.7 µM]	0	1
CN(C)c1ccc2nc3ccc(=[N+](C)C)cc-3sc2c1	-53*	·	·	85*	0	1
CCCCN1C(=O)C(CC(=O)NCc2ccco2)CC(C(=O)N(C)C)=C1C (stereo not given)	11	·	-2	-21	0	4
Fc1ccc(-n2nnnc2-c2cnc(-c3cccs3)nc2C(F)(F)F)cc1	·	·	·	77*	·	·
CN1c2ccccc2Oc2nnc(Cl)cc21	1	·	·	-69	0	-15
CCOC(=O)N1CCN(C(=O)c2cc3c(=O)n(C)c4ccccc4c3n2C)CC1	-6	·	-3	66*	0	0
N#C/C(=C/c1ccccc1)C(=O)NCc1ccccc1	0	5	-1	-4	44*	-4
CCCCc1c(-c2ccccc2OC)ncn1Cc1ccc(C)cc1	-56	·	·	61*	0	5
COc1ccc2oc(C(=O)N3CCc4ccccc43)c(C)c2c1	2	·	-10	i	0	4
Cc1ccc(S(=O)(=O)N(CC(=O)N2CCOCC2)c2ccc(Br)cc2)cc1	1	·	-2	1	0	2
COc1cc(CCC(=O)OCC(N)=O)cc(OC)c1OC	16	-10	·	10	43*	2
COc1ccc(Cc2nnc(NC(=O)c3ccccc3[N+](=O)[O-])s2)cc1	-30*	7	1	-5	0	1
